Data: ChEMBL document CHEMBL4002644, “Discovery of GBT440, an Orally Bioavailable R-State Stabilizer of Sickle Cell Hemoglobin” (ACS Med Chem Lett, 2017)
The source made the active and inactive calls. The calls are words filed in the database; no cut-off is given here.

Key:
[1] = system: Hemoglobin HbA (Homo sapiens), P69905+P68871 [E7V]; assay: (§1) Induction of R-state stabilization of Hb betaGlu6Val mutant in sickle disease patient purified HbS/HbA mixture assessed as change from baseline of partial pressure of O2 at which HbS is 50% saturated with O2 at 30 uM preincubated for 45 mins followed by oxygenation for 10 mins and subsequent deoxygenation by hemoximetry relative to control
Procedure, shortened: (§2)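 Oxygen equilibrium curves were run on a Hemox Analyzer using Hb purified from sickle disease blood (an HbA/HbS mixture) at 25 μM. Compound was tested at 30 μM, or at 500 μM where noted. The read-out was the % change from baseline in the pO2 at which HbS is 50% saturated (Δp50).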

[2] = species on record: Homo sapiens; assay: Induction of R-state stabilization of sickle cell Hb betaGlu6Val mutant purified from sickle cell patient assessed as inhibition of KH2PO4-induced polymerization by measuring change from baseline of delay time for onset of polymerization at 75 uM preincubated for 1 hr followed by deoxygenation for …; set-up: scale not given: the % may be the effect or the level left
[3] = system: Hemoglobin HbA (Homo sapiens), P69905+P68871 [E7V]; assay: Induction of R-state stabilization of Hb betaGlu6Val mutant in sickle cell disease transfused human whole blood assessed as change from baseline of partial pressure of O2 at which HbS is 50% saturated with O2 at 1 mM preincubated for 45 mins followed by 20 mins oxygenation/deoxygenation cycle by hemoximetry relative to control
Procedure, shortened: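 Whole blood from transfused SCD subjects, at 20% hematocrit (Hb 1 mM), was run with compound at 1 mM. Oxygen equilibrium curves were measured by hemoximetry. The value is the % change from baseline in the pO2 giving 50% O2 saturation (Δp50).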

[4] = system: Rattus norvegicus; assay: Dose normalized AUC (0 to infinity) in Sprague-Dawley rat at 7.2 to 120 mg/kg, po by LC-MS/MS analysis; type: ADME, organism-based; conditions: in vivo
Procedure, shortened: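 Rat oral PK: AUC(0–∞) divided by the oral dose, expressed as (ng·h/mL)/(mg/kg).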

[5] = system: Blood; assay: Half life in Sprague-Dawley rat blood at 7.2 to 120 mg/kg, po by LC-MS/MS analysis; type: ADME, organism-based; conditions: in vivo
[6] = target: T1, Cytochrome P450 3A4 (Homo sapiens, UniProt P08684); assay: Inhibition of CYP3A4 using in human liver microsomes using testosterone as substrate after 5 to 15 mins; type: ADME
Procedure, shortened: (§3)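 CYP3A4 inhibition was measured in pooled human liver microsomes using an isozyme-specific probe substrate: midazolam for line 1 and testosterone for line 2.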

[7] = target: T1, Cytochrome P450 3A4; assay: Time dependent inhibition of CYP3A4 using in human liver microsomes using testosterone as substrate; type: ADME
[8] = Half life in dog blood; type: ADME, tissue-based, Canis lupus familiaris
[9] = target: T1, Cytochrome P450 3A4; assay: Inhibition of CYP3A4 using in human liver microsomes using midazolam as substrate after 5 to 15 mins; type: ADME; procedure, shortened: as §3
[10] = Half life in monkey plasma; type: ADME, cell-free, Macaca mulatta; conditions: rhesus monkey
[11] = Oral bioavailability in dog; type: ADME, organism-based, Canis lupus familiaris; conditions: in vivo
[12] = target: T2, Cytochrome P450 2C8 (Homo sapiens, UniProt P10632); assay: Inhibition of CYP2C8 in human liver microsomes using paclitaxel as substrate after 5 to 15 mins; type: ADME
T2 sequence (P10632 whole entry): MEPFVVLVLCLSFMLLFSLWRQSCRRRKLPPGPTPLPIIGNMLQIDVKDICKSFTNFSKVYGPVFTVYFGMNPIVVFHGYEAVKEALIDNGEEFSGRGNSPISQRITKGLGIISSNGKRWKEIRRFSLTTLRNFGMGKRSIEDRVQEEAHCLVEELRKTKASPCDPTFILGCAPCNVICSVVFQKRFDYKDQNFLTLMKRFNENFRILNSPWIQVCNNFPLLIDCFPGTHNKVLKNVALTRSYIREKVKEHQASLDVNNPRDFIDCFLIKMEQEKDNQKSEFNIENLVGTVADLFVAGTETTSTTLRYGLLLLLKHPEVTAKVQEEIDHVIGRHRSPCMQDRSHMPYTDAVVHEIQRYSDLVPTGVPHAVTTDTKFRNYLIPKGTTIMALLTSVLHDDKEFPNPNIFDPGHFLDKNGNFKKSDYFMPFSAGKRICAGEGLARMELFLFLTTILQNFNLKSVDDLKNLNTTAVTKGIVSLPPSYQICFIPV

[13] = Oral bioavailability in Sprague-Dawley rat at 7.2 to 120 mg/kg by LC-MS/MS analysis; type: ADME, organism-based; conditions: in vivo
[14] = target: Cytochrome P450 2C9 (Homo sapiens, UniProt P11712); assay: Inhibition of CYP2C9 in human liver microsomes using tolbutamide as substrate after 5 to 15 mins
[15] = target: T3, Cytochrome P450 1A2 (Homo sapiens, UniProt P05177); assay: Inhibition of CYP1A2 in human liver microsomes using phenacetin as substrate after 5 to 15 mins; type: ADME
T3 sequence (P05177 whole entry): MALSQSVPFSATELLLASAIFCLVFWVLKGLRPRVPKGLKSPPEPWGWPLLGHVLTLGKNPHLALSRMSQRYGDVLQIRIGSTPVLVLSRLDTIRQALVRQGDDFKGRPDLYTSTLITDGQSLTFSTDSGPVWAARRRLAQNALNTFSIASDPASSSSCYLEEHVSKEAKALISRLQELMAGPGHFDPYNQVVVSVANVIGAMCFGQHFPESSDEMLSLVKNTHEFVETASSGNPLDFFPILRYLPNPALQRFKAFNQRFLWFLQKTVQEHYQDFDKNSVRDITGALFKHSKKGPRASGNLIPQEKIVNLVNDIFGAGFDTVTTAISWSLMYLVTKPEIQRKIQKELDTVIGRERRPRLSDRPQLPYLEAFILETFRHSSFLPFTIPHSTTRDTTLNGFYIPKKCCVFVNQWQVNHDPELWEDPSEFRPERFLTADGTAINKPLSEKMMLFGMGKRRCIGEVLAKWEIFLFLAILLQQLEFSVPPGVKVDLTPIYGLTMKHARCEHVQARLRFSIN
Procedure, shortened: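 Pooled human liver microsomes incubated with phenacetin as the CYP1A2-specific probe substrate across a range of test-compound concentrations. IC50 derived from inhibition of probe metabolism.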

[16] = system: Hemoglobin HbA (Homo sapiens), P69905+P68871 [E7V]; assay: as §1, with “500” for “30”; procedure, shortened: as §2
[17] = target: T4, Cytochrome P450 2C19 (Homo sapiens, UniProt P33261); assay: Inhibition of CYP2C19 in human liver microsomes using S-Mephentoin as substrate after 5 to 15 mins; type: ADME
Procedure, shortened: (§4)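 Pooled human liver microsomes were incubated with isozyme-specific probe substrates: S-mephenytoin for CYP2C19 and bufuralol for CYP2D6.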

[18] = Half life in dog plasma; type: ADME, cell-free, Canis lupus familiaris
[19] = Oral bioavailability in monkey; type: ADME, organism-based, Macaca mulatta; conditions: rhesus monkey, in vivo
[20] = Half life in Sprague-Dawley rat plasma at 7.2 to 120 mg/kg, po by LC-MS/MS analysis; type: ADME, organism-based
[21] = target: Cytochrome P450 2D6 (Homo sapiens, UniProt P10635); assay: Inhibition of CYP2D6 in human liver microsomes using bufuralol as substrate after 5 to 15 mins; type: ADME; procedure, shortened: as §4
[22] = Ratio of drug level in Sprague-Dawley rat RBC to plasma at 7.2 to 120 mg/kg, po by LC-MS/MS analysis; type: ADME, organism-based; conditions: red blood cells (RBC) / plasma
[23] = Half life in monkey blood; type: ADME, tissue-based, Macaca mulatta; conditions: rhesus monkey
[24] = target: T1, Cytochrome P450 3A4; assay: Time dependent inhibition of CYP3A4 using in human liver microsomes using midazolam as substrate; type: ADME
[25] = target: T4, Cytochrome P450 2C19; assay: Time dependent inhibition of CYP2C19 in human liver microsomes using S-Mephentoin as substrate; type: ADME
[26] = system: Hemoglobin HbA (Homo sapiens), P69905+P68871 [E7V]; assay: as §1, with “100” for “30”, “20” for “oxygenation for 10”, “oxygenation/deoxygenation cycle” for “and subsequent deoxygenation”

T1 sequence (P08684 whole entry): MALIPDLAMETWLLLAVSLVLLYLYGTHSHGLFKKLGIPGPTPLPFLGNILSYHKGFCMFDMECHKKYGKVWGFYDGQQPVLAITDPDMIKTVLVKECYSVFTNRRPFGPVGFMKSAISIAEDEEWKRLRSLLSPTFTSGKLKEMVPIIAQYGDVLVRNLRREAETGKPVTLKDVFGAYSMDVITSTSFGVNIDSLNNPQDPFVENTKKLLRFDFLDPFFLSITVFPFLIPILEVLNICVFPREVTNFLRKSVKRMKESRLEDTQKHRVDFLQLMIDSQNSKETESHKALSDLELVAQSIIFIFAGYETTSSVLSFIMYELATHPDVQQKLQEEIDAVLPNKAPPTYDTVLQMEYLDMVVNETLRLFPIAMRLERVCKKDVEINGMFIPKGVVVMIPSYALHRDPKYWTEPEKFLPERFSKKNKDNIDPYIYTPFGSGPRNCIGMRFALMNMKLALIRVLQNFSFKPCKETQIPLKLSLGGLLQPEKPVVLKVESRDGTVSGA
T4 sequence (P33261 whole entry): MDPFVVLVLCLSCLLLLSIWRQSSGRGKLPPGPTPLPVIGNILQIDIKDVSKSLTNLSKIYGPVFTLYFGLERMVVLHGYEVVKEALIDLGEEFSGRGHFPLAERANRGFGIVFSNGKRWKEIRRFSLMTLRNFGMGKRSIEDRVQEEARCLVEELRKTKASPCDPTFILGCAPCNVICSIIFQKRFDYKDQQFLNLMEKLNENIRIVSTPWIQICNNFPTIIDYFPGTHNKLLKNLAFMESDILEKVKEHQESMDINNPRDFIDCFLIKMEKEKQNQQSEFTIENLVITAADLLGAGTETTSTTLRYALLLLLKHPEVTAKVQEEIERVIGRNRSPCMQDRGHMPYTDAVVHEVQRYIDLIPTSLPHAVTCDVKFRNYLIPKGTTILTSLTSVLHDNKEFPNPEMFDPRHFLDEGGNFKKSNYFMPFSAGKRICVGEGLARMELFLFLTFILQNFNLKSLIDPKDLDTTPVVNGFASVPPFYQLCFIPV
Chain of Cytochrome P450 2D6 (P10635 whole entry): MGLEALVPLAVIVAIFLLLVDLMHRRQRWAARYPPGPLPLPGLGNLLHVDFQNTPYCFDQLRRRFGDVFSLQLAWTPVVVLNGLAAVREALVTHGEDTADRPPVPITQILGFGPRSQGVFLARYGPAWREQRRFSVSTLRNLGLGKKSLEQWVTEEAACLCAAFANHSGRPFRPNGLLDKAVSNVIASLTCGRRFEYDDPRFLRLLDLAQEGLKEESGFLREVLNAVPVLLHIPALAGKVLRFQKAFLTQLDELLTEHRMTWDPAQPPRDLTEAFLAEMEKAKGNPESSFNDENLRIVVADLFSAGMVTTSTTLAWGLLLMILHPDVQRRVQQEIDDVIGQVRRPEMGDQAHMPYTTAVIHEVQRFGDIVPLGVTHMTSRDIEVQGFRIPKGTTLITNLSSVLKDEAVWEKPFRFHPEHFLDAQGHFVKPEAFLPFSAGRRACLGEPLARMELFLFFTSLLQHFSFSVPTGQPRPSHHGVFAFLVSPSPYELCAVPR
Chain of Cytochrome P450 2C9 (P11712 whole entry): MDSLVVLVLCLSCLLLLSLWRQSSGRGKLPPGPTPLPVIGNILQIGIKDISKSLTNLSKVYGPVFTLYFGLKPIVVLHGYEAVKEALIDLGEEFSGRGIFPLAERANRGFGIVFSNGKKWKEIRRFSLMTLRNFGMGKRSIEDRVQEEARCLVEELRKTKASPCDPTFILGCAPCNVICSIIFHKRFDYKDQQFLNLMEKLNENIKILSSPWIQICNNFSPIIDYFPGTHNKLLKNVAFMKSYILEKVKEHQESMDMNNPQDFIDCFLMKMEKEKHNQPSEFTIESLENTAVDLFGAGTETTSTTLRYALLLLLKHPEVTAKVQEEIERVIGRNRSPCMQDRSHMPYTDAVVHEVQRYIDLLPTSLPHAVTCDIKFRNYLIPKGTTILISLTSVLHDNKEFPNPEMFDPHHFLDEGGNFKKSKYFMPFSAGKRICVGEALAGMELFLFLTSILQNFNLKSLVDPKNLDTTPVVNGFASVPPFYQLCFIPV

| Activity [1] [%] | Activity [2] [%] | Activity [3] [%] | AUC/dose [4] [ng·h/mL/mg/kg] | t1/2 [5] [h] | SMILES | further results |
| --- | --- | --- | --- | --- | --- | --- |
| 14.2 | – | – | – | – | COc1cc(C=O)c(OCc2cc3ccccc3nc2-c2ccn[nH]2)cn1 | – |
| 53.3 | 70.3 | 56.4 | 34.2 | 0.7 | CC(C)n1nccc1-c1ncccc1COc1cccnc1C=O | – |
| 67.8 | 104 | 72.8 | 438 | 2.7 | CC(C)n1nccc1-c1ncccc1COc1cccc(F)c1C=O | – |
| 54.5 | 131 | 55 | 36.4 | 2.5 | COc1cncc(OCc2cccnc2-c2ccnn2C(C)C)c1C=O | – |
| 70.5 | 167 | 72.5 | 10887 | 8.1 | CC(C)n1nccc1-c1ncccc1COc1cncc(O)c1C=O | – |
| 55.9 | 77.8 | 68.9 | 1950 | 1.5 | COCCOc1cc(C=O)c(OCc2cccnc2-c2ccnn2C(C)C)cn1 | – |
| 43.2 | – | – | – | – | COc1cc(C=O)c(OCc2ccc3ccccc3n2)cn1 | – |
| 16.4 | – | – | – | – | COC(=O)c1cc(COc2cnc(OC)cc2C=O)c2nccn2c1 | – |
| 31.8 | – | – | – | – | COc1cc(C=O)c(OCc2cccnc2-n2cccn2)cn1 | – |
| 40.2 | – | 19.2 | – | – | COc1cc(C=O)c(OCc2cccnc2-c2ccn[nH]2)cn1 | – |
| 13.7 | – | – | – | – | COc1cc(C=O)c(OCc2ccc3ccncc3c2)cn1 | – |
| 32.7 | 105 | 64.7 | – | – | COc1cc(C=O)c(OCc2cccnc2-c2ccnn2CCO)cn1 | – |
| 51.7 | 64.5 | 43.1 | – | – | COc1cc(C=O)c(OCc2cccnc2-c2[nH]ncc2C)cn1 | – |
| 36 | – | – | – | – | COc1cc(C=O)c(OCc2cccc3ncccc23)cn1 | – |
| 43.1 | 73.1 | 49.7 | – | – | CC(C)n1nccc1-c1ncccc1COc1cnc(OC(F)F)cc1C=O | – |
| 34 | – | – | – | – | COc1ccc(OCc2cccnc2)c(C=O)c1 | Activity [26]: Active |
| 27.4 | 64.5 | – | – | – | COc1cc(C=O)c(OCc2cccnc2-c2c(C)cnn2C)cn1 | – |
| 40.2 | – | – | – | – | COc1cc(C=O)c(OCc2nccc3ccccc23)cn1 | – |
| 66.2 | 115 | 66.9 | 20.6 | 2.7 | COc1cc(C=O)c(OCc2cccnc2-c2ccnn2C(C)C)cn1 | Kp [22]: 38 |
| 9 | – | – | – | – | COc1cc(C=O)c(OCc2cncc(-c3ccn[nH]3)c2)cn1 | – |
| 37.9 | – | – | – | – | COc1cc(C=O)c(OCc2cccn3cncc23)cn1 | – |

| SMILES | Activity [1] [%] | Activity [2] [%] | Activity [3] [%] | AUC/dose [4] [ng·h/mL/mg/kg] | t1/2 [5] [h] | further results |
| --- | --- | --- | --- | --- | --- | --- |
| CC(C)n1nccc1-c1ncccc1COc1cccc(O)c1C=O [VOXELOTOR] | 72.1 | 206 | 79.8 | 326806 | 19.1 | IC50 [6]: 12.5 µM; TDI [7]: Not Active; half-life [8]: 20 h; IC50 [9]: 81.9 µM; half-life [10]: 20 h; bioavailability [11]: 37%; IC50 [12]: 7.9 µM; bioavailability [13]: 60%; IC50 [14]: 8.5 µM; IC50 [15]: 58.6 µM; Activity [16]: 2.6%; IC50 [17]: 20 µM; half-life [18]: 20 h; bioavailability [19]: 36%; half-life [20]: 20 h; IC50 [21]: 148 µM; Kp [22]: 150; half-life [23]: 20 h; TDI [24]: Not Active; TDI [25]: Not Active |
